Reference: PMC3435882 (Molecular imaging and biology : MIB : the official …, 2009)
Each block holds one compound with its values, some of them ahead of it. Bridge positions count the residues as written; N and C are the ends. Square brackets hold non-standard residues; d marks the D form. Peptide text beside a SMILES is read from it. Cy5.5 = cyanine dye Cy5.5, conjugated as the NHS ester; βAla = NCCC(=O)O

What was measured:
MMP-2 [1] = molecular target: T1, MMP-2 (Homo sapiens, UniProt P08253); assay: In vitro MMP-2 inhibition assay; format: biochemical; conditions: MMP-2 Inhibition IC50, APMA-activated MMP-2, 1 hr preincubation at 37°C
T1 sequence (P08253 110-660): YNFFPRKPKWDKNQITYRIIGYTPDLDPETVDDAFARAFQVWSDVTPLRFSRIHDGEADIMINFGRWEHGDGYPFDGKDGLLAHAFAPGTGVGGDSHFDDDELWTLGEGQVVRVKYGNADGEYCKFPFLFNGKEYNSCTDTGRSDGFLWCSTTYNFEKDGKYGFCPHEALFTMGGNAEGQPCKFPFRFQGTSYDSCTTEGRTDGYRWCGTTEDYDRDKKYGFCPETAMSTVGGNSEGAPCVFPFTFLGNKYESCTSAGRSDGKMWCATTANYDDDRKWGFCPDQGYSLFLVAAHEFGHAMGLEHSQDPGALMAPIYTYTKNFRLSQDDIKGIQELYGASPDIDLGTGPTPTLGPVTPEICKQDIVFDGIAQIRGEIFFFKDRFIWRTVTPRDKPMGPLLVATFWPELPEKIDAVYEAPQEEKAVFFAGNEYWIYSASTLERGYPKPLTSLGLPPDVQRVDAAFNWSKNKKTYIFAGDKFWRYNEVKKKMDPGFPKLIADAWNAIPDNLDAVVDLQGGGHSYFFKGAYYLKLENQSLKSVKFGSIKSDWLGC
How it was run: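 Commercial MMP-2 was activated with APMA. Test compound was preincubated with activated enzyme (40 ng/200 μl) for 1 hr at 37°C, then biotinylated gelatinase substrate was added for 1 hr. The mixture was moved to a biotin-binding plate (30 min, 37°C) and washed. Streptavidin-enzyme conjugate and chromogenic substrate followed, and OD at 450 nm gave relative gelatinase activity.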

[2] = Stability study in serum-containing culture medium; format: in vitro ADME; conditions: DMEM/F-12 with 10% fetal bovine serum, 25°C, over 3 hr, HPLC
How it was run: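 Peptides were incubated at 25°C in DMEM/F-12 containing 10% FBS. Aliquots taken at intervals were analysed by reverse-phase C-18 HPLC using an acetonitrile/water gradient with 0.1% TFA and UV detection at 230 nm. Intact-peptide peak area was expressed as a percentage of the 0-min area.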

U87 cells [3] = assay: Fluorescence microscopy, probe uptake in U87 cells; format: cell-based, human; conditions: for uptake/binding in U87 cells: 10 μM, 37°C, 5 min
How it was run: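 U87 cells grown in DMEM/F-12 with 10% FBS were seeded on cover slips overnight. For blocking, cells were pretreated with doxycycline (5, 25, 100 μM) or unlabelled peptide, then given 10 μM Cy5.5-labelled test compound; uptake samples received the probe alone (10 μM, 37°C, 5 min). After two PBS washes, cells were fixed and stained with 1 μM Sytox Green in 95% ethanol (15 min). Fluorescence microscopy was at ×60.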

PC-3 tumors = format: in vivo, mice; conditions: for tumor uptake in intratibial PC-3 tumors: 48 hr after intravenous injection, 15 nmol/mouse
[4] = system: gelatinase activity in U87 cell lysates; assay: Gelatin zymography; format: biochemical, human; conditions: U87 cell lysate, doxycycline 100 μM in incubation buffer
How it was run: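 U87 cells were lysed in 1% Triton X-100, 50 mM Tris-HCl pH 7.6, 200 mM NaCl, 10 mM CaCl₂, then spun 10 min at 9700 × g. Supernatant was diluted 1:4 in SDS sample buffer, loaded at equal protein and run on 10% gels containing 1 mg/ml gelatin. Gels were washed 4 hr in Triton/CaCl₂ buffer and developed overnight at 37°C (pH 7.6), with doxycycline added, then Coomassie-stained.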

U87 cells [5] = assay: Confocal microscopy of U87 cells; format: cell-based, human; conditions: 5 min
How it was run: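 U87 cells (1 × 10⁵) on cover slips in 24-well plates were exposed to 10 μM Cy5.5-labelled test compound or free Cy5.5. They were held 5 min at 4°C or 37°C in the dark, then washed twice with PBS. Nuclei were stained with 1 μM Sytox Green. After two more PBS washes, slides were mounted for confocal imaging at emission 693 nm (Cy5.5) and 488 nm (Sytox Green).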

MMP-2 [6] = molecular target: T1, MMP-2; assay: In vitro β-casein degradation assay; format: biochemical; conditions: 0, 10, 50, 200 μM; SDS-PAGE
PC-3 cells = assay: Fluorescence microscopy, probe uptake in PC-3 cells; format: cell-based, human; conditions: 10 μM, 37°C, 5 min
How it was run: (§1)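 Cells were kept in DMEM/F-12 with 10% FBS at 37°C, 5% CO₂, seeded on cover slips and incubated overnight. Cy5.5-labelled test compound (10 μM) was added for 5 min at 37°C. Cells were washed twice with PBS, then fixed and nuclear-stained with 1 μM Sytox Green in 95% ethanol for 15 min. Fluorescence microscopy was at ×60.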

A549 cells = assay: Fluorescence microscopy, probe uptake in A549 cells; format: cell-based, human; conditions: 10 μM, 37°C, 5 min
How it was run: as §1

U87 brain tumors = assay: In vivo and ex vivo NIRF imaging of intracranial U87 tumors; design: species or system mice; conditions: 24 hr after intravenous administration, 15 nmol/mouse

IC50 (MMP-2 [1]): 30.3 µM | stability of intact peptide [2]: completely degraded
Compound: CC(C)C[C@@H]1NC(=O)[C@H]([C@@H](C)O)NC(=O)[C@H](Cc2ccccc2)NC(=O)CNC(=O)[C@H](Cc2c[nH]c3ccccc23)NC(=O)[C@H](Cc2c[nH]cn2)NC(=O)[C@H]([C@@H](C)O)NC(=O)[C@H]([C@@H](C)O)NC(=O)[C@@H](N)CSSC[C@@H](C(N)=O)NC1=O [C1, c(CTTHWGFTLC)NH2, reference compound] (H-CTTHWGFTLC-NH2; disulfide 1-10)

IC50 (MMP-2 [1]): 83.9 µM
Compound: CC(C)C[C@@H]1NC(=O)[C@H]([C@@H](C)O)NC(=O)[C@H](Cc2ccccc2)NC(=O)CNC(=O)[C@H](Cc2c[nH]c3ccccc23)NC(=O)[C@H](Cc2c[nH]cn2)NC(=O)[C@H]([C@@H](C)O)NC(=O)[C@H]([C@@H](C)O)NC(=O)[C@H](C)NC(=O)CCNC1=O [C3, c(ATTHWGFTL-β-Ala)] (cyclo(ATTHWGFTL[βAla]))

Compound: C[C@H]1c2cccc(O)c2C(=O)C2=C(O)[C@]3(O)C(=O)C(C(N)=O)=C(O)[C@@H](N(C)C)[C@@H]3[C@@H](O)[C@@H]21 [doxycycline, reference compound]
blocking of Cy5.5-C6 binding to U87 cells (U87 cells [3]; doxycycline 25 and 100 μM followed by Cy5.5-C6 10 μM): partially blocked | blocking of in vivo uptake of Cy5.5-C6 in PC-3 tumors (PC-3 tumors; co-injection with doxycycline (data not shown)): could not be blocked | blocking of gelatinase activity in zymography [4]: could be blocked

Compound: Cy5.5 [reference compound]
uptake/binding in U87 cells (U87 cells [3]): did not bind to the cells | cell uptake and distribution at 37°C (U87 cells [5]): minimal uptake

Compound: Cy5.5-c(CTTHWGFTLC)NH2 ({Cy5.5}-CTTHWGFTLC-NH2; disulfide 1-10) [Cy5.5-C1]
inhibition of β-casein degradation by MMP-2 (MMP-2 [6]): inhibited the degradation of β-casein in a dose-dependent manner | uptake/binding in U87 cells (U87 cells [3]): to a less degree | tumor uptake in intratibial PC-3 tumors (PC-3 tumors): tumor targeting could not be detected

Compound: Cy5.5-c(KAHWGFTLD)NH2 ({Cy5.5}-KAHWGFTLD-NH2; lactam 1-9) [Cy5.5-C6]
inhibition of β-casein degradation by MMP-2 (MMP-2 [6]): inhibited the degradation of β-casein in a dose-dependent manner | uptake/binding in U87 cells (U87 cells [3]): rapidly taken up | uptake in PC-3 cells (PC-3 cells): taken up | binding to A549 cells (minimal MMP-2 activity) (A549 cells): did not bind | cell uptake at 4°C (U87 cells [5]; 4°C): substantially reduced | cell uptake and distribution at 37°C (U87 cells [5]): distributed to cell cytosol and nuclei | tumor uptake in intratibial PC-3 tumors (PC-3 tumors): clearly visualized | localization to orthotopic U87 gliomas (U87 brain tumors): readily visible

Compound: Cy5.5-c(KHGLTWFAD)NH2 ({Cy5.5}-KHGLTWFAD-NH2; also: cyclic, ring type and sites not given here) [Cy5.5-C7]
tumor uptake in intratibial PC-3 tumors (PC-3 tumors): not taken up by the tumors
